ChEMBL document CHEMBL4041482, “Synthesis, evaluation, and CoMFA study of fluoroquinophenoxazine derivatives as bacterial topoisomerase IA inhibitors” (Eur J Med Chem, 2017)
In brackets after ≈: the same amount, converted by molar mass.

What was measured:
[1] = Inhibition of recombinant Escherichia coli topoisomerase 1a expressed in Escherichia coli assessed as reduction in enzyme-mediated relaxation of supercoiled pBAD/Thio DNA preincubated with enzyme followed by substrate addition measured after 30 mins by ethidium bromide staining based agarose gel electrophoresis method
Escherichia coli [2] = assay: Antibacterial activity against Escherichia coli K12 MG1655 by microdilution method; type: functional; conditions: K-12 substr. MG1655
Outline: (§1)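 MICs determined by standard broth microdilution in cation-adjusted Mueller-Hinton Broth; E. coli BAS3023 carries an imp mutation conferring membrane permeability to small molecules, MG1655 K12 is wild type.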

[3] = Stability of the compound in DMSO-d6 solvent after several weeks by HPLC method; type: physicochemical
[4] = Stability of the compound in DMSO-d6 solvent after several weeks by 1H NMR method; type: physicochemical
Escherichia coli [5] = assay: Antibacterial activity against Escherichia coli BAS3023 harboring imp mutant by microdilution method; type: functional; outline: as §1
[6] = Solubility in DMSO-d6 solvent by 1H NMR method; type: physicochemical
[7] = Inhibition of recombinant Escherichia coli DNA gyrase expressed in Escherichia coli assessed as reduction in enzyme-mediated supercoiling of relaxed circular DNA preincubated with enzyme followed by substrate addition measured after 30 mins by agarose gel electrophoresis method
[8] = molecular target: DNA topoisomerase 2-alpha (Homo sapiens, UniProt P11388); assay: Inhibition of human topoisomerase-2alpha assessed as reduction in enzyme-mediated decatenation using kinetoplast DNA as substrate after 15 mins by ethidium bromide staining based agarose gel electrophoresis method
[9] = Inhibition of human topoisomerase type 1B assessed as reduction in enzyme-mediated relaxation of supercoiled pBAD/Thio DNA after 30 mins by agarose gel electrophoresis method
Outline: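 Human topoisomerase I, 0.5 U, in manufacturer's reaction buffer; enzyme mixed with compound before 200 ng supercoiled pBAD/Thio plasmid added, 20 μL final. 37 °C for 30 minutes; stopped with SDS/bromophenol blue/glycerol buffer; agarose gel electrophoresis read-out.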

[10] = Inhibition of recombinant Escherichia coli topoisomerase 1a expressed in Escherichia coli assessed as reduction in enzyme-mediated relaxation of supercoiled pBAD/Thio DNA preincubated with enzyme followed by substrate addition measured after 30 mins by high-throughput screening assay
Bacillus spizizenii = assay: Antibacterial activity against Bacillus subtilis ATCC 6633 by microdilution method; type: functional
Outline: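 Broth microdilution per standard protocol in cation-adjusted Mueller-Hinton broth; MIC taken as lowest inhibiting concentration.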

Vero = assay: Cytotoxicity against African green monkey Vero cells assessed as reduction in cell viability after 72 hrs by MTS assay; type: cell-based; conditions: Chlorocebus sabaeus
[11] = tested on: Mycobacterium tuberculosis; assay: Antimycobacterial activity against Mycobacterium tuberculosis H37Rv after 7 days by microplate alamar blue assay; type: functional; conditions: 168 h
[12] = Selectivity index, ratio of IC50 for African green monkey Vero cells to MIC for Mycobacterium tuberculosis H37Rv; type: toxicity
Outline: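 SI computed as cytotoxic IC50 against Vero cells divided by MIC against M. tuberculosis; Mtb MIC from modified microplate Alamar blue assay.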

Chain of DNA topoisomerase 2-alpha (P11388 whole entry): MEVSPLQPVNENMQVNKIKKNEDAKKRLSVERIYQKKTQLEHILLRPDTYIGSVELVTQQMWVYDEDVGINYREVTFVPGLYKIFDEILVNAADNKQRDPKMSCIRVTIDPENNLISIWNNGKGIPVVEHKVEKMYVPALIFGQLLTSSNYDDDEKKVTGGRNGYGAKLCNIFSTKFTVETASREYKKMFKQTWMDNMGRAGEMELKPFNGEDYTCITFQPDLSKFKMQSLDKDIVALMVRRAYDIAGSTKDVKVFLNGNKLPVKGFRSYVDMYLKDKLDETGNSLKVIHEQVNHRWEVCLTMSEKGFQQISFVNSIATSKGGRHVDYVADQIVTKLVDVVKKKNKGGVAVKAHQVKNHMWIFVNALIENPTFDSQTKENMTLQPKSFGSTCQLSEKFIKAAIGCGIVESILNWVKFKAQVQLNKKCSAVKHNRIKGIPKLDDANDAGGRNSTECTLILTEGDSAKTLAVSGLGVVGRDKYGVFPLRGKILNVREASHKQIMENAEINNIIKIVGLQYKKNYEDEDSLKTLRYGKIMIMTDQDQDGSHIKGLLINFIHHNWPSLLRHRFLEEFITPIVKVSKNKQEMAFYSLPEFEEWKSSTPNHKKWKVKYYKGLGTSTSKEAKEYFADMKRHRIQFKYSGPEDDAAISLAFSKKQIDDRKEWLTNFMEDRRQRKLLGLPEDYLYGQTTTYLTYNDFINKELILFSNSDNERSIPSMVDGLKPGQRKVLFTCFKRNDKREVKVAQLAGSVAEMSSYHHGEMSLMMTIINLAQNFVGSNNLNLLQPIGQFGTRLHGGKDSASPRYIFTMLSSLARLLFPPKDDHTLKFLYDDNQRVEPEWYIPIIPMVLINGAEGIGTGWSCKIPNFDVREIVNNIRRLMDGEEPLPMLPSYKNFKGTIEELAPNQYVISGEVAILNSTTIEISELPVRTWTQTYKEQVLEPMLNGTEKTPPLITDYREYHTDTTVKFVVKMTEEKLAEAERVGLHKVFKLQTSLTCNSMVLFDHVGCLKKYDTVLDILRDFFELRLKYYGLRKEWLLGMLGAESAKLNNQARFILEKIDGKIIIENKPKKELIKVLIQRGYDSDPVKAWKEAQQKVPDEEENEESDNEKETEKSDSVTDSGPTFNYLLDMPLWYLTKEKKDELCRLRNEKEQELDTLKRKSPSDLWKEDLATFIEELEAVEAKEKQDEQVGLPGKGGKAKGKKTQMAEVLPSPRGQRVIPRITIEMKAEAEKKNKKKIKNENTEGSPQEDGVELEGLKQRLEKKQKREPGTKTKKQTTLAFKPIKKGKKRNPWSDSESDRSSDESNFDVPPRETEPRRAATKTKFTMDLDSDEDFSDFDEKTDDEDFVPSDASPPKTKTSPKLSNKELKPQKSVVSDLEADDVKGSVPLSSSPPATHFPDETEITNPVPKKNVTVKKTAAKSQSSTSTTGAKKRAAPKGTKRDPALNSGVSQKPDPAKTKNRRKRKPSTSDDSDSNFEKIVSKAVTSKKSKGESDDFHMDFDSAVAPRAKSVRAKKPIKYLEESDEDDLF

Row | SMILES | IC50 [1] [µM] | pIC50 [1] | MIC (Escherichia coli [2]) [µM] | Stability [3] | Stability [4] | MIC (Escherichia coli [5]) [µM] | solubility [6] | IC50 [7] [µM] | IC50 [8] [µM] | IC50 [9] [µM] | IC50 [10] [µM] | MIC (Bacillus spizizenii) [µM] | IC50 (Vero) [µM] | MIC [11] [µM] | Selectivity Index [12]
1 | Nc1ccc2c(c1)Oc1c(F)c(F)cc3c(=O)c(C(=O)O)cn-2c13 | 1.95 | 5.71 | > 200 | Stable | Stable | 0.78 to 1.56 (≈ 0.258 to 0.515 µg/mL) | Insoluble | > 125 | > 500 | 31.3 | 0.8 to 2 | – | – | – | –
2 | CN1CCN(c2c(F)cc3c(=O)c(C(=O)O)cn4c3c2Oc2cc(N)ccc2-4)CC1 | 0.48 | 6.32 | – | – | – | – | – | 15.6 to 31.2 | 3.9 to 7.8 | 15.6 | – | – | – | – | –
3 | N#Cc1ccc2c(c1)Oc1c(F)c(F)cc3c(=O)c(C(=O)O)cn-2c13 | 31.2 | 4.51 | > 200 | – | – | 200 (≈ 68 µg/mL) | – | – | – | – | – | > 200 | – | – | –
4 | CC(=O)Nc1ccc2c(c1)Oc1c(F)c(F)cc3c(=O)c(C(=O)O)cn-2c13 | 7.8 | 5.11 | > 200 | – | – | > 200 | – | – | – | – | – | > 200 | – | – | –
5 | Nc1ccc2c(c1)Oc1c(N3CC[C@H](N)C3)c(F)cc3c(=O)c(C(=O)O)cn-2c13 | 0.48 to 0.97 | 6.14 | > 200 | – | – | 1.56 (≈ 0.618 µg/mL) | – | – | – | – | – | 6.25 (≈ 2.48 µg/mL) | > 63.1 | – | –
6 | O=C(O)c1cn2c3c(c(F)c(F)cc3c1=O)Oc1cc(C(F)(F)F)ccc1-2 | 125 to 250 | 3.61 | > 200 | – | – | > 200 | – | – | – | – | – | 25 (≈ 9.58 µg/mL) | – | – | –
7 | Nc1ccc2c(c1)Oc1c(N3CCNCC3)c(F)cc3c(=O)c(C(=O)O)cn-2c13 | 0.24 | 6.62 | > 200 | – | – | 0.39 (≈ 0.155 µg/mL) | – | 7.8 to 15.6 | 1.95 to 3.9 | 7.8 | – | – | > 126 | – | –
8 | Nc1ccc2c(c1)Oc1c(N3CCC(N4CCCCC4)CC3)c(F)cc3c(=O)c(C(=O)O)cn-2c13 | 0.48 | – | > 200 | – | – | 0.39 to 0.78 (≈ 0.187 to 0.373 µg/mL) | – | 15.6 | – | 3.9 | – | 1.56 (≈ 0.746 µg/mL) | 24.4 | 2.5 (≈ 1.2 µg/mL) | –
9 | CN1CCN(c2c(F)cc3c(=O)c(C(=O)O)cn4c3c2Oc2cc([N+](=O)[O-])ccc2-4)CC1 | 1.95 | 5.71 | 100 (≈ 44 µg/mL) | – | – | 1.56 (≈ 0.687 µg/mL) | – | 62.5 to 125 | – | 31.2 | – | 0.78 (≈ 0.344 µg/mL) | 95 | 19 (≈ 8.37 µg/mL) | –
10 | Nc1ccc2c(c1)Oc1c(NC3CCCC3)c(F)cc3c(=O)c(C(=O)O)cn-2c13 | 3.9 | 5.41 | > 200 | – | – | 25 (≈ 9.88 µg/mL) | – | – | – | – | – | 12.5 (≈ 4.94 µg/mL) | – | – | –
11 | CCOC(=O)c1cn2c3c(c(F)c(F)cc3c1=O)Oc1cc([N+](=O)[O-])ccc1-2 | 15.6 | 4.81 | > 200 | – | – | 50 (≈ 19.4 µg/mL) | – | – | – | – | – | 25 (≈ 9.71 µg/mL) | – | – | –
12 | Nc1ccc2c(c1)Oc1c(NCCc3ccccc3)c(F)cc3c(=O)c(C(=O)O)cn-2c13 | 3.9 | 5.41 | > 200 | – | – | 50 (≈ 21.6 µg/mL) | – | – | – | – | – | 25 to 50 (≈ 10.8 to 21.6 µg/mL) | – | – | –
13 | Nc1ccc2c(c1)Oc1c(NCCN3CCOCC3)c(F)cc3c(=O)c(C(=O)O)cn-2c13 | – | – | > 200 | – | – | 0.78 (≈ 0.344 µg/mL) | – | 15.6 to 31.2 | – | 7.8 to 15.6 | – | 1.56 (≈ 0.687 µg/mL) | 43 | 21.6 (≈ 9.51 µg/mL) | –
14 | O=C(O)c1cn2c3c(c(N4CCNCC4)c(F)cc3c1=O)Oc1cc([N+](=O)[O-])ccc1-2 | 3.9 | 5.41 | > 200 | – | – | > 200 | – | – | – | – | – | > 200 | – | – | –
15 | Nc1ccc2c(c1)Oc1c(NC3CCCCC3)c(F)cc3c(=O)c(C(=O)O)cn-2c13 | 3.9 | 5.41 | > 200 | – | – | 25 (≈ 10.2 µg/mL) | – | – | – | – | – | 12.5 (≈ 5.12 µg/mL) | – | – | –
16 | N[C@H]1CCN(c2c(F)cc3c(=O)c(C(=O)O)cn4c3c2Oc2cc([N+](=O)[O-])ccc2-4)C1 | 0.48 | 6.32 | > 200 | – | – | 1.56 (≈ 0.665 µg/mL) | – | 3.9 | 1.95 to 3.9 | 7.8 | – | 0.78 (≈ 0.333 µg/mL) | > 50 | > 50 | –
17 | CC1CCN(c2c(F)cc3c(=O)c(C(=O)O)cn4c3c2Oc2cc(N)ccc2-4)CC1 | 3.9 | 5.41 | > 200 | – | – | 3.12 (≈ 1.28 µg/mL) | – | – | – | – | – | 0.78 (≈ 0.319 µg/mL) | – | – | –
18 | CCOC(=O)c1cn2c3c(c(N4CCN(C)CC4)c(F)cc3c1=O)Oc1cc([N+](=O)[O-])ccc1-2 | 1.95 | 5.71 | > 200 | – | – | 25 (≈ 11.7 µg/mL) | – | – | – | – | – | 50 (≈ 23.4 µg/mL) | – | – | –
19 | CC(=O)c1ccc2c(c1)Oc1c(F)c(F)cc3c(=O)c(C(=O)O)cn-2c13 | 15.6 | 4.81 | > 200 | – | – | > 200 | – | – | – | – | – | > 200 | – | – | –
20 | O=C(O)c1cn2c3c(c(F)c(F)cc3c1=O)Oc1cc([N+](=O)[O-])c(Cl)cc1-2 | 31.2 | 4.51 | 50 (≈ 19.7 µg/mL) | – | – | 0.39 (≈ 0.154 µg/mL) | – | 62.5 | – | 31.2 | – | 3.12 (≈ 1.23 µg/mL) | > 127 | 29 (≈ 11.4 µg/mL) | –
21 | CCOC(=O)c1cn2c3c(c(F)c(F)cc3c1=O)Oc1cc(C(F)(F)F)ccc1-2 | 125 to 250 | 3.6 | > 200 | – | – | > 200 | – | – | – | – | – | > 200 | – | – | –
22 | CC(C)(C)OC(=O)N[C@H]1CCN(c2c(F)cc3c(=O)c(C(=O)O)cn4c3c2Oc2cc(N)ccc2-4)C1 | 3.9 | 5.41 | > 200 | – | – | – | – | – | – | – | – | 12.5 (≈ 6.21 µg/mL) | – | – | –
23 | Nc1ccc2c(c1)Oc1c(NC34CC5CC(CC(C5)C3)C4)c(F)cc3c(=O)c(C(=O)O)cn-2c13 | 3.9 to 7.8 | 5.23 | > 200 | – | – | 3.12 (≈ 1.44 µg/mL) | – | – | – | – | – | 12.5 (≈ 5.77 µg/mL) | 30.7 | 38.4 (≈ 17.7 µg/mL) | 0.8
24 | CCCCCCNc1c(F)cc2c(=O)c(C(=O)O)cn3c2c1Oc1cc(N)ccc1-3 | 15.6 | 4.81 | > 200 | – | – | > 200 | – | – | – | – | – | > 200 | – | – | –
25 | CCOC(=O)c1cn2c3c(c(F)c(F)cc3c1=O)Oc1cc(C#N)ccc1-2 | 31.2 | 4.51 | > 200 | – | – | > 200 | – | – | – | – | – | 200 (≈ 73.7 µg/mL) | – | – | –
26 | Nc1ccc2c(c1)Oc1c(N3CCOCC3)c(F)cc3c(=O)c(C(=O)O)cn-2c13 | 0.97 | 6.01 | > 200 | – | – | 0.19 to 0.39 (≈ 0.0755 to 0.155 µg/mL) | – | 7.8 | – | – | – | 0.19 (≈ 0.0755 µg/mL) | 24.7 | 3.5 (≈ 1.39 µg/mL) | –
27 | O=C(O)c1cn2c3c(c(F)c(F)cc3c1=O)Oc1cc([N+](=O)[O-])ccc1-2 | 15.6 | 4.81 | 200 (≈ 72 µg/mL) | – | – | 0.78 (≈ 0.281 µg/mL) | – | – | – | – | – | 12.5 (≈ 4.5 µg/mL) | – | – | –
28 | Nc1ccc2c(c1)Oc1c(N3CC[C@@H](N)C3)c(F)cc3c(=O)c(C(=O)O)cn-2c13 | 0.48 to 0.97 | 6.14 | – | – | – | 6.25 (≈ 2.48 µg/mL) | – | – | – | – | – | 12.5 (≈ 4.95 µg/mL) | > 63.1 | > 63.1 | –
